# Assay results pooled from the literature.
# Protocols differ between the studies behind these lines.
# Target: Myosin light chain kinase family member 4 (MYLK4, Homo sapiens, UniProt Q86YV6)
# One construct used (Q86YV6 1-388): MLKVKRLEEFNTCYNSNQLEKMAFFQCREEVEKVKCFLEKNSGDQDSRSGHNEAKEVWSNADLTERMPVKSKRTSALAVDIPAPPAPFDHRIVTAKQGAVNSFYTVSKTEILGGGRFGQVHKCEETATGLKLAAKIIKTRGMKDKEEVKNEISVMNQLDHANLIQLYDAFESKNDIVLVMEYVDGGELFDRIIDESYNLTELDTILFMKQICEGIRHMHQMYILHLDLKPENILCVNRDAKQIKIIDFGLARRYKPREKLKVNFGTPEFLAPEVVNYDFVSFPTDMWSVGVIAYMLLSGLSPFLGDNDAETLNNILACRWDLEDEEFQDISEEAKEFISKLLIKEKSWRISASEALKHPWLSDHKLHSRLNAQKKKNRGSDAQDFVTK
Structure (SMILES),read-out,mode,method,concentration,measurement,result
O=C(Nc1cnn(-c2csc(C(=O)NC3COC3)c2)c1)Nc1c(F)cccc1Cl,enzyme activity,inhibitor,,5 µM,remaining activity,91.7%
Nc1c(C(=O)NCc2ccc(C(=O)NCCCC3CCCCC3)cc2)cnn1-c1ccccc1,cell-free assay,,competition with immobilised ligand,0.1 µM,remaining binding,100%
Fc1cccc(-n2cnc3c(NCc4nc5c(F)c(F)ccc5[nH]4)nc(N4CCOCC4)nc32)c1,binding,,competition with immobilised ligand,10 µM,binding vs control,2.1%
O=C(Nc1cnn(-c2csc(C(=O)NC3COC3)c2)c1)Nc1ccccc1Cl,enzyme activity,inhibitor,,5 µM,remaining activity,85.2%
O=[N+]([O-])c1cccc2[nH]c(CNc3nc(N4CCOCC4)nc4c3ncn4-c3ccsc3)nc12,binding,,competition with immobilised ligand,10 µM,binding vs control,2.6%
Nc1ncnc2occ(-c3ccc(NC(=O)Nc4cc(C(F)(F)F)ccc4F)cc3)c12,enzyme activity,inhibitor,,20 µM,remaining activity,48%
Cc1ccc(C(=O)Nc2ccc(CN3CCN(C)CC3)c(C(F)(F)F)c2)cc1C#Cc1cnc2cccnn12,enzyme activity,inhibitor,,23.5 nM,remaining activity,92%
CCCOc1ccc([C@@H]2[C@@H](C(=O)O)[C@H](c3ccc4c(c3)OCO4)CN2CC(=O)Nc2c(CC)cccc2CC)cc1,cell-free assay,,competition with immobilised ligand,1 µM,remaining binding,100%
